From ChEMBL document CHEMBL1154251, “Yeast glycogen synthase kinase-3beta pathway inhibitors from an organic extract of Streptomyces sp” (J Nat Prod, 2009)
Calls of active or inactive are those of the source. No cut-off for these calls is given here.

How the values were obtained:
[1] = target: Glycogen synthase kinase-3 beta (Homo sapiens) (UniProt P49841); test: Inhibition of GSK3-beta expressed in H10075 yeast assessed as growth inhibition at 20 ug/disk after 72 hrs at 25 degreeC by disc diffusion method
Glycogen synthase kinase-3 beta (Homo sapiens), sequence (P49841 whole entry, looked up, the tested form may be a part): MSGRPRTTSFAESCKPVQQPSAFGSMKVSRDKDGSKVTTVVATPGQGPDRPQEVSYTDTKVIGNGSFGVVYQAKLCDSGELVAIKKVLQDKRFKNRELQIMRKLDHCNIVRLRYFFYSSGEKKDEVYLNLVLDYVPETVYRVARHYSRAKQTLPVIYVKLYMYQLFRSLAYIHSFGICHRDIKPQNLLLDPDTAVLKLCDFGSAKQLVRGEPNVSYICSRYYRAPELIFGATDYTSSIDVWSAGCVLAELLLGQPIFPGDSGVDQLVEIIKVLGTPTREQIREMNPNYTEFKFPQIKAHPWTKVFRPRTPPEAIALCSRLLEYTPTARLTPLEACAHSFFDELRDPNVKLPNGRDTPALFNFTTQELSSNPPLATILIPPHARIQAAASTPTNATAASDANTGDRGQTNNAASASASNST
In short: (§1)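 Yeast gsk-3 null strain H10075 (mck1 mds1 mrk1 yol128c disrupted) carrying cloned human GSK-3β on pKT10; grown 2 days at 37 °C in SC minus uracil, then seeded into SC minus uracil agar pH 5.6. Compounds applied on filter disks (20, 10, 5, 2.5 µg per disk); plates incubated 72 h at 25 and 37 °C; zone of inhibition diameter read; duplicate.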

[2] = target: Glycogen synthase kinase-3 beta (Homo sapiens) (UniProt P49841); test: Inhibition of GSK3-beta expressed in H10075 yeast assessed as growth inhibition at 20 ug/disk after 72 hrs at 37 degreeC by disc diffusion method
In short: (§2)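 Yeast gsk-3 null strain H10075 (mck1, mds1, mrk1, yol128c disrupted) carrying pKT10-GSK-3β. Grown 2 days at 37 °C in SC minus uracil broth, then seeded into SC minus uracil agar, pH 5.6. Samples on filter disks, screened at 20 µg/disk, actives retested down to 2.5 µg/disk. Plates held 72 h at both 25 and 37 °C. Zone of inhibition read; duplicates.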

[3] = target: Glycogen synthase kinase-3 beta (Homo sapiens) (UniProt P49841); test: Inhibition of GSK3-beta expressed in H10075 yeast assessed as growth inhibition at 10 ug/disk after 72 hrs at 37 degreeC by disc diffusion method; in short: as §2
[4] = target: Glycogen synthase kinase-3 beta (Homo sapiens) (UniProt P49841); test: Inhibition of GSK3-beta expressed in H10075 yeast assessed as growth inhibition at 10 ug/disk after 72 hrs at 24 degreeC by disc diffusion method
[5] = target: Glycogen synthase kinase-3 beta (Homo sapiens) (UniProt P49841); test: Inhibition of GSK3-beta expressed in H10075 yeast assessed as growth inhibition at 5 ug/disk after 72 hrs at 24 degreeC by disc diffusion method
[6] = target: Glycogen synthase kinase-3 beta (Homo sapiens) (UniProt P49841); test: Inhibition of GSK3-beta expressed in H10075 yeast assessed as growth inhibition at 5 ug/disk after 72 hrs at 37 degreeC by disc diffusion method; in short: as §1
[7] = target: Glycogen synthase kinase-3 beta (Homo sapiens) (UniProt P49841); test: Inhibition of GSK3-beta expressed in H10075 yeast assessed as growth inhibition at 2.5 ug/disk after 72 hrs at 24 degreeC by disc diffusion method
[8] = target: Glycogen synthase kinase-3 beta (Homo sapiens) (UniProt P49841); test: Inhibition of GSK3-beta expressed in H10075 yeast assessed as growth inhibition at 2.5 ug/disk after 72 hrs at 37 degreeC by disc diffusion method; in short: as §1

## Cn1sc(=O)n(Cc2ccccc2)c1=O
[1]
  inhibition zone (IZ): 10 mm
[2]
  inhibition zone (IZ): 11 mm
[3]
  inhibition zone (IZ): 10 mm
[4]
  inhibition zone (IZ): 9 mm
[5]
  inhibition zone (IZ): 8 mm
[6]
  inhibition zone (IZ): 9 mm
[7]
  inhibition zone (IZ): inactive
[8]
  inhibition zone (IZ): inactive

## CC/C=C(\C)C(=O)CC(O)CC1CC(=O)NC(=O)C1 (stereo not given)
[1]
  inhibition zone (IZ): 10 mm
[2]
  inhibition zone (IZ): 38 mm
[3]
  inhibition zone (IZ): 34 mm
[4]
  inhibition zone (IZ): inactive
[5]
  inhibition zone (IZ): inactive
[6]
  inhibition zone (IZ): 30 mm
[7]
  inhibition zone (IZ): inactive
[8]
  inhibition zone (IZ): 28 mm

## C[C@H]1C[C@H](C)C(=O)[C@@H]([C@H](O)CC2CC(=O)NC(=O)C2)C1
[1]
  inhibition zone (IZ): 22 mm
[2]
  inhibition zone (IZ): 33 mm
[3]
  inhibition zone (IZ): 25 mm
[4]
  inhibition zone (IZ): 16 mm
[5]
  inhibition zone (IZ): 12 mm
[6]
  inhibition zone (IZ): 15 mm
[7]
  inhibition zone (IZ): inactive
[8]
  inhibition zone (IZ): inactive

## C[C@@H]1C[C@@H]([C@H](O)CC2CC(=O)NC(=O)C2)C(=O)[C@@H](C)C1
[1]
  inhibition zone (IZ): 36 mm
[4]
  inhibition zone (IZ): 33 mm
[5]
  inhibition zone (IZ): 30 mm
[6]
  inhibition zone (IZ): 48 mm
[7]
  inhibition zone (IZ): 25 mm
[8]
  inhibition zone (IZ): 42 mm
